Compound activity (PubChem BioAssay)
TDP2 inh = blocks human TDP2 phosphodiesterase activity; O95551; recombinant TDP2, T5PNP hydrolysis, p-nitrophenol absorbance 415 nm; inhibition, % at 12.8 µM; 370,000 compounds, 0.34% hits; AID 720702;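 active = inhibition above the mean of all tested compounds plus 3 SD, set per campaign, cut at about 25% in these data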;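 also: 0% = DMSO with enzyme and 100% = buffer with substrate but no TDP2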
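test system = human TDP2 enzyme | input = TDP2 enzyme at 120 nM final | medium = 50 mM Tris-HCl pH 7.5 with Mg2+, KCl, DTT, BSA | also added = T5PNP substrate, 5 mM | times = 2 h at 37 °C | technique = epi absorbance | benchmarks = high control without enzyme, low control DMSO plus TDP2 | replication = each compound tested once, singlicate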
LEDGF integ inh = blocks HIV-1 LEDGF/p75-dependent DNA integration; 370,000 compounds, 0.64% hits; TR-FRET IN-LEDGF/p75 DNA integration, Eu/Cy5; inhibition, % at 3.7 µM;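 active = inhibition above the screen-wide mean plus 3 SD, cut at about 13% in these data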;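 also: signal is the Cy5 over europium emission ratio at 671 and 618 nm; 0% = plate median of compound wells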
NSD2 HMT inh = blocks human histone methyltransferase NSD2; NSD2 peptide methylation, AlphaScreen, 120 min; 310,000 compounds, 0.54% hits; O96028; inhibition, % at 12.5 µM; AID 743445; in the data active = inhibition above about 50%
MBD2 inh = blocks human MBD2 binding to methylated DNA; Q9UBB5; TR-FRET, MBD2 binding to methylated oligonucleotide; 370,000 compounds, 0.31% hits; inhibition, % at 4.4 µM; in the data active = inhibition above about 13%
CASP6 VEID inh = caspase-6 (human) enzyme inhibition; purified caspase-6, Z-VEID-R110 cleavage fluorescence; 350,000 compounds, 0.53% hits; inhibition, % at 12.5 µM;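 active = mean inhibition across replicates at least about 35%, with every replicate also reaching that limit, limit read from the data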;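 also: 0% = median of neutral control wells and 100% = no fluorescence left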
Target sequence (P55212 24-179 limits assumed): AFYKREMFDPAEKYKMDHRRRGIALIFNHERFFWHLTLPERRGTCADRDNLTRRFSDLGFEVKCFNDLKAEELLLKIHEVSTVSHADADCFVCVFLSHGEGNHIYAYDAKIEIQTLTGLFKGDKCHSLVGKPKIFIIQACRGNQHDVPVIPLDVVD
Target sequence (P55212 194-293 limits assumed): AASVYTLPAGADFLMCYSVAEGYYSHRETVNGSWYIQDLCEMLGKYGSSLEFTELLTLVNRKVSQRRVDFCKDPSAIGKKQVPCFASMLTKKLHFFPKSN
UHRF1 MBD2 ctr = UHRF1 methyl-DNA binding inhibition; Q96T88; UHRF1 binding to methylated oligo, TR-FRET; inhibition, % at 4.4 µM; 370,000 compounds, 0.75% hits; AID 687016; in the data active = inhibition above about 21%;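 also: UHRF1 SRA domain binding a hemimethylated CpG hairpin DNA probe; 0% = median of test compound wells and 100% = reference inhibitor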
Active calls of the source: *; nt = not tested or not shown. This is a sample that favours compounds with a hit; in the whole collection about 1.8% have one here.

SMILES | TDP2 inh | LEDGF integ inh | NSD2 HMT inh | MBD2 inh | CASP6 VEID inh | UHRF1 MBD2 ctr
C[C@@H]1CN([C@@H](C)CO)C(=O)c2cccc(NS(C)(=O)=O)c2O[C@H]1CN(C)Cc1ccc(C(=O)Nc2ccccc2N)cc1 | nt | nt | nt | nt | -1 | nt
CC(=O)CCC(=O)NC1CCCc2c1cnn2-c1ccc(C(C)(C)C)cc1 (stereo not drawn) | 4 | -4 | -2 | 1 | -4 | 34*
COc1ccc(C(=O)Nc2cc3c(oc2=O)CCCC3=O)cc1 | -4 | 2 | 23 | -1 | 44* | 12
O=C(C[C@@H]1C=C[C@@H](NC(=O)c2ccncc2)[C@H](CO)O1)Nc1ccccc1 | nt | nt | nt | nt | 1 | nt
O=C(N/N=C/C=C/c1ccco1)c1ccccc1Cl | 2 | 8 | 15 | 0 | 49* | 1
C[C@@H]1CN([C@@H](C)CO)C(=O)CCCn2nncc2CO[C@@H]1CN(C)S(=O)(=O)c1ccc(-n2cccn2)cc1 | 5 | -4 | nt | -1 | -12 | 2
O=C(Nc1sc2c(c1C(=O)O)CCC2)C(=O)N1CCOCC1 | -2 | 6 | 14 | 3 | 37* | 15
NC(=O)c1sc2nc(-c3ccccc3)ccc2c1N | 0 | -5 | -1 | 0 | 0 | -2
O=C(Nc1ccc(N2CCN(C(=O)c3ccco3)CC2)cc1)c1ccc(Br)cc1 | 5 | 0 | -5 | -1 | 3 | 70*
CC(C)c1ccc(CNc2ccc(N3CCOCC3)cc2)cc1 | 19 | 11 | 22 | -1 | nt | -3
COc1ccc(C2SCCN2S(=O)(=O)c2ccc(NC(C)=O)cc2)cc1 (stereo not drawn) | -18 | -1 | -6 | 5 | nt | 4
Cc1noc(C)c1S(=O)(=O)Nc1ccc(C(=O)NC2CCCCCC2)cc1 | 14 | 7 | 1 | 11 | nt | 21*
O=C(NCCc1ccccc1)c1cc(-c2ccco2)on1 | -25 | 6 | 2 | -4 | 3 | 2
O=C(CCc1nnc2ccc(N3CCCCC3)nn12)NCc1ccco1 | 11 | 2 | -2 | 3 | -5 | 25*
Cc1cc(C)c2c(=N)c3ccccc3n(CCCCCCCCn3c4ccccc4c(=N)c4c(C)cc(C)nc43)c2n1 | -7 | -2 | nt | 28* | 18 | 41*
Cc1ccc2cc(CN(Cc3ccc4c(c3)OCO4)Cc3nnnn3Cc3ccco3)c(=O)[nH]c2c1 | -4 | 4 | -3 | 3 | 5 | 0
COc1ccc(C2(c3ccc(OC)cc3)NC(=O)N(CC(=O)Nc3ccc(N4CCOCC4)cc3)C2=O)cc1 | 9 | -5 | 4 | -1 | 51* | 2
COc1ccc(-c2cc3ccc(OCC(C)=O)cc3oc2=O)cc1 | 8 | 11 | 2 | 12 | 2 | 23*
O=C(Nc1ccc(F)cc1)N[C@@H]1CC[C@@H](CC(=O)N2CCCCC2)O[C@H]1CO | nt | nt | nt | nt | -1 | nt
CCCCCn1c(=O)[nH]c2cc(C(=O)N3CCN(CC)CC3)ccc2c1=O | 3 | 3 | 4 | 13 | nt | 25*
COc1cc2c(C(F)(F)F)c(-c3ccsc3)oc(=O)c2cc1OC | 5 | 1 | nt | 7 | 0 | 21*
CC(NC(=O)C(=S)N1CCN(C)CC1)c1ccccc1 (stereo not drawn) | 4 | 1 | 1 | 3 | 3 | 21*
C[C@H](CO)N1C[C@H](C)[C@H](CN(C)Cc2ccc(C(=O)Nc3ccccc3N)cc2)Oc2ccc(NC(=O)Cc3cn(C)c4ccccc34)cc2C1=O | nt | nt | nt | nt | 6 | nt
COCCCNC(=O)[C@]1(Cc2ccccc2N=[N+]=[N-])N=C(c2ccc(OCCCO)cc2)O[C@@H]1c1ccccc1 | nt | nt | nt | nt | 0 | nt
O=C(Cn1cc(COc2ccc(Br)cc2[N+](=O)[O-])nn1)c1ccc(O)cc1 | -4 | -1 | nt | 8 | 13 | 24*
COc1ccc(-c2ccnc3nc(-n4cccc4)nn23)cc1 | 0 | 3 | 1 | -3 | nt | -1
COc1ccc(/C=N/NC(=O)c2ccccc2O)cc1CN1CCOCC1 | 13 | -6 | 1 | 1 | 42* | 1
COC(=O)[C@H](C(C)C)N(CCCc1cn(CC2CCCCC2)nn1)S(=O)(=O)c1ccc(F)cc1Br | -12 | 8 | nt | -5 | nt | 10
N=C1/C(=C/c2ccc(Br)o2)C(=O)N=C2SC(CC(=O)N3CCCC3)=NN12 | 6 | 16* | 39 | -1 | 0 | 15
